Tests used:
Assay type in all cases: functional
MCF7 = assay: Growth inhibition against human MCF7 cells assessed as total growth inhibitory concentration incubated for 48 hrs by sulforhodamine B assay
HCT-116 = assay: Antiproliferative activity against human HCT-116 cells assessed as cell growth at 0.0001 M incubated for 48 hrs by SRB assay relative to control; details: read-out: Activity
Summary of the method: (§1)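 NCI-60 five-dose screen (10^-4 to 10^-8 M). Cells grown in RPMI 1640 with 5% FBS and 2 mM L-glutamine, plated at 5,000-40,000 cells/well and preincubated 24 h. Drug given from DMSO stock, then 48 h at 37 °C, 5% CO2. For adherent lines, cells fixed with cold TCA, SRB-stained and read at 515 nm. Percent growth taken against time-zero and untreated control.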

T47D = assay: Antiproliferative activity against human T47D cells assessed as cell growth at 0.000001 M incubated for 48 hrs by SRB assay relative to control; details: read-out: Activity
786-0 [1] = assay: Antiproliferative activity against human 786-0 cells assessed as cell growth at 0.00001 M incubated for 48 hrs by SRB assay relative to control; details: read-out: Activity
Summary of the method: (§2)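 NCI-60 five-dose screen over 10^-4–10^-8 M (10-fold dilutions). Cells grown in RPMI 1640 with 5% FBS and 2 mM L-glutamine, seeded at 5,000–40,000 cells/well and preincubated 24 h. Drug from DMSO stock, 48 h at 37 °C, 5% CO2. Adherent cells TCA-fixed and stained with 0.4% SRB; A515 read. Percent growth = (Ti−Tz)/(C−Tz)×100, or (Ti−Tz)/Tz×100 when Ti<Tz.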

NCI-H522 = assay: Growth inhibition against human NCI-H522 cells incubated for 48 hrs by sulforhodamine B assay
NCI-H226 = assay: Antiproliferative activity against human NCI-H226 cells assessed as cell growth at 0.000001 M incubated for 48 hrs by SRB assay relative to control; details: read-out: Activity
NCI/ADR-RES = assay: Antiproliferative activity against human NCI/ADR-RES cells assessed as cell growth inhibition by measuring lethal concentration incubated for 48 hrs by sulforhodamine B assay; details: read-out: LC50 (the source's name)
HCC 2998 = assay: Antiproliferative activity against human HCC 2998 cells assessed as cell growth at 0.0000001 M incubated for 48 hrs by SRB assay relative to control; details: dose 100 nM, read-out: Activity; summary of the method: as §1
A549 = assay: Antiproliferative activity against human A549 cells assessed as cell growth at 0.00001 M incubated for 48 hrs by SRB assay relative to control; details: read-out: Activity; summary of the method: as §2
HCT-15 = assay: Antiproliferative activity against human HCT-15 cells assessed as cell growth inhibition by measuring lethal concentration incubated for 48 hrs by sulforhodamine B assay; details: read-out: LC50 (the source's name)
SN12C [2] = assay: Antiproliferative activity against human SN12C cells assessed as cell growth at 0.00000001 M incubated for 48 hrs by SRB assay relative to control; details: dose 10 nM, read-out: Activity
TK-10 = assay: Growth inhibition against human TK-10 cells assessed as total growth inhibitory concentration incubated for 48 hrs by sulforhodamine B assay
DU-145 = assay: Antiproliferative activity against human DU-145 cells assessed as cell growth at 0.00000001 M incubated for 48 hrs by SRB assay relative to control; details: dose 10 nM, read-out: Activity; summary of the method: as §2
HT-29 [3] = assay: Antiproliferative activity against human HT-29 cells assessed as cell growth at 0.000001 M incubated for 48 hrs by SRB assay relative to control; details: read-out: Activity; summary of the method: as §1
UO-31 = assay: Antiproliferative activity against human UO-31 cells assessed as cell growth at 0.0000001 M incubated for 48 hrs by SRB assay relative to control; details: dose 100 nM, read-out: Activity
LOX IMVI [4] = assay: Antiproliferative activity against human LOX IMVI cells assessed as cell growth at 0.0000001 M incubated for 48 hrs by SRB assay relative to control; details: dose 100 nM, read-out: Activity
SN12C [5] = assay: Antiproliferative activity against human SN12C cells assessed as cell growth at 0.00001 M incubated for 48 hrs by SRB assay relative to control; details: read-out: Activity
OVCAR-5 [6] = assay: Antiproliferative activity against human OVCAR-5 cells assessed as cell growth at 0.00001 M incubated for 48 hrs by SRB assay relative to control; details: read-out: Activity
HT-29 [7] = assay: Growth inhibition against human HT-29 cells incubated for 48 hrs by sulforhodamine B assay
OVCAR-5 [8] = assay: Antiproliferative activity against human OVCAR-5 cells assessed as cell growth at 0.00000001 M incubated for 48 hrs by SRB assay relative to control; details: dose 10 nM, read-out: Activity
MDA-MB-468 = assay: Antiproliferative activity against human MDA-MB-468 cells assessed as cell growth at 0.0000001 M incubated for 48 hrs by SRB assay relative to control; details: dose 100 nM, read-out: Activity
Malme-3M = assay: Antiproliferative activity against human Malme-3M cells assessed as cell growth inhibition by measuring lethal concentration incubated for 48 hrs by sulforhodamine B assay; details: read-out: LC50 (the source's name)
M14 = assay: Antiproliferative activity against human M14 cells assessed as cell growth at 0.000001 M incubated for 48 hrs by SRB assay relative to control; details: read-out: Activity
SR = assay: Antiproliferative activity against human SR cells assessed as cell growth at 0.00001 M incubated for 48 hrs by SRB assay relative to control; details: read-out: Activity
COLO 205 = assay: Antiproliferative activity against human COLO 205 cells assessed as cell growth at 0.00001 M incubated for 48 hrs by SRB assay relative to control; details: read-out: Activity; summary of the method: as §2
SF-268 = assay: Antiproliferative activity against human SF-268 cells assessed as cell growth at 0.0000001 M incubated for 48 hrs by SRB assay relative to control; details: dose 100 nM, read-out: Activity
Hs-578T = assay: Antiproliferative activity against human Hs-578T cells assessed as cell growth at 0.00000001 M incubated for 48 hrs by SRB assay relative to control; details: dose 10 nM, read-out: Activity
Summary of the method: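 NCI-60 five-dose mode, 10^-4 to 10^-8 M in 10-fold steps. RPMI 1640, 5% FBS, 2 mM L-glutamine; 24 h preincubation, then 48 h drug exposure at 37 °C. Stocks in DMSO at 400× the top concentration, diluted in medium with gentamicin. TCA fixation, SRB staining, absorbance at 515 nm. Percent growth from time-zero (Tz), control (C) and test (Ti) readings.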

U-251 = assay: Antiproliferative activity against human U-251 cells assessed as cell growth at 0.00000001 M incubated for 48 hrs by SRB assay relative to control; details: dose 10 nM, read-out: Activity
786-0 [9] = assay: Growth inhibition against human 786-0 cells incubated for 48 hrs by sulforhodamine B assay
UACC-62 = assay: Antiproliferative activity against human UACC-62 cells assessed as cell growth at 0.0000001 M incubated for 48 hrs by SRB assay relative to control; details: dose 100 nM, read-out: Activity
HOP-62 = assay: Antiproliferative activity against human HOP-62 cells assessed as cell growth at 0.00000001 M incubated for 48 hrs by SRB assay relative to control; details: dose 10 nM, read-out: Activity; summary of the method: as §1
KM12 = assay: Growth inhibition against human KM12 cells incubated for 48 hrs by sulforhodamine B assay
LOX IMVI [10] = assay: Growth inhibition against human LOX IMVI cells incubated for 48 hrs by sulforhodamine B assay

Row | SMILES | TGI (MCF7) | growth at 100 µM (HCT-116) | growth at 1 µM (T47D) | growth at 10 µM (786-0 [1]) | GI50 (NCI-H522) | growth at 1 µM (NCI-H226) | CC50 (NCI/ADR-RES) | growth at 0.1 µM (HCC 2998) | growth at 10 µM (A549) | CC50 (HCT-15) | growth at 0.01 µM (SN12C [2]) | TGI (TK-10) | growth at 0.01 µM (DU-145) | growth at 1 µM (HT-29 [3]) | growth at 0.1 µM (UO-31) | growth at 0.1 µM (LOX IMVI [4]) | growth at 10 µM (SN12C [5]) | growth at 10 µM (OVCAR-5 [6]) | GI50 (HT-29 [7]) | growth at 0.01 µM (OVCAR-5 [8]) | other results
1 | c1ccc(Cn2cnc3ccc(-c4nc(-c5ccc6c(c5)ncn6C5CCCCC5)cn5ccnc45)cc32)cc1 | > 100000 nM | -33% | 61% | 4% | 2030 nM | 95% | > 100000 nM | 98% | -46% | > 100000 nM | 102% | > 100000 nM | 99% | 88% | 86% | 94% | -32% | -3% | 1890 nM | 89% | growth at 0.1 µM (MDA-MB-468): 104%; CC50 (Malme-3M): > 100000 nM; growth at 1 µM (M14): 65%; growth at 10 µM (SR): 5%; growth at 10 µM (COLO 205): -61%; growth at 0.1 µM (SF-268): 94%; growth at 0.01 µM (Hs-578T): 99%; growth at 0.01 µM (U-251): 98%; GI50 (786-0 [9]): 799 nM; growth at 0.1 µM (UACC-62): 90%; growth at 0.01 µM (HOP-62): 79%; GI50 (KM12): 2090 nM; GI50 (LOX IMVI [10]): 1640 nM
2 | COc1ccc(-c2cn3ccnc3c(-c3ccc4ncn(C5CCCCC5)c4c3)n2)cc1 | > 100000 nM | -29% | 45% | -32% | 424 nM | 73% | > 100000 nM | 94% | 14% | > 100000 nM | 97% | 68900 nM | 103% | 20% | 88% | 92% | 16% | 31% | 383 nM | 86% | growth at 0.1 µM (MDA-MB-468): 99%; CC50 (Malme-3M): > 100000 nM; growth at 1 µM (M14): 38%; growth at 10 µM (SR): 9%; growth at 10 µM (COLO 205): 1%; growth at 0.1 µM (SF-268): 92%; growth at 0.01 µM (Hs-578T): 106%; growth at 0.01 µM (U-251): 102%; GI50 (786-0 [9]): 527 nM; growth at 0.1 µM (UACC-62): 90%; growth at 0.01 µM (HOP-62): 92%; GI50 (KM12): 1350 nM; GI50 (LOX IMVI [10]): 741 nM
